Reference: ChEMBL document CHEMBL3877283, “Antitubercular activity of 1,2,3-triazolyl fatty acid derivatives” (Eur J Med Chem, 2017)

Tests used:
Format in all cases: functional
[1] = tested on: Mycobacterium tuberculosis; assay: Antimycobacterial activity against rifampicin-resistant Mycobacterium tuberculosis isolate 110 measured after 5 days by MTT dye based two-fold microdilution method; settings: isolate 110, 120 h
Procedure, shortened: (§1)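 Two-fold serial dilution in 96-well plates in Middlebrook 7H9 with 10% ADS and 1% glycerol (7H9-ADS-G). DMSO stocks were diluted to a top concentration of 100 μg/mL and down to 0.8 μg/mL, run in duplicate. Wells received mid-log bacilli in 7H9-ADS-G, incubated 5 days at 37 °C, then MTT for 24 h. MIC is the lowest concentration blocking yellow-to-purple change. Rifampicin was the control.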

[2] = tested on: Mycobacterium tuberculosis; assay: Antimycobacterial activity against rifampicin-resistant Mycobacterium tuberculosis isolate 277 measured after 5 days by MTT dye based two-fold microdilution method; settings: isolate 277, 120 h; procedure, shortened: as §1
[3] = tested on: Mycobacterium tuberculosis; assay: Antimycobacterial activity against rifampicin-resistant Mycobacterium tuberculosis isolate 300 measured after 5 days by MTT dye based two-fold microdilution method; settings: isolate 300, 120 h; procedure, shortened: as §1
[4] = tested on: Mycobacterium tuberculosis; assay: Antimycobacterial activity against rifampicin-resistant Mycobacterium tuberculosis isolate 925 measured after 5 days by MTT dye based two-fold microdilution method; settings: isolate 925, 120 h; procedure, shortened: as §1
[5] = tested on: Mycobacterium tuberculosis; assay: Antimycobacterial activity against rifampicin-resistant Mycobacterium tuberculosis isolate 958 measured after 5 days by MTT dye based two-fold microdilution method; settings: isolate 958, 120 h; procedure, shortened: as §1
[6] = tested on: Mycobacterium tuberculosis; assay: Antimycobacterial activity against isoniazid resistant Mycobacterium tuberculosis isolate 277b measured after 5 days by MTT dye based two-fold microdilution method; settings: 120 h; procedure, shortened: as §1
[7] = tested on: Mycobacterium tuberculosis; assay: Antimycobacterial activity against isoniazid resistant Mycobacterium tuberculosis isolate 620 measured after 5 days by MTT dye based two-fold microdilution method; settings: isolate 620, 120 h; procedure, shortened: as §1
[8] = tested on: Mycobacterium tuberculosis; assay: Antimycobacterial activity against isoniazid/streptomycin resistant Mycobacterium tuberculosis isolate 396 measured after 5 days by MTT dye based two-fold microdilution method; settings: isolate 396, 120 h; procedure, shortened: as §1
[9] = tested on: Mycobacterium tuberculosis; assay: Antimycobacterial activity against isoniazid/streptomycin resistant Mycobacterium tuberculosis isolate 681 measured after 5 days by MTT dye based two-fold microdilution method; settings: isolate 681, 120 h; procedure, shortened: as §1
[10] = tested on: Mycobacterium tuberculosis; assay: Antimycobacterial activity against isoniazid/streptomycin resistant Mycobacterium tuberculosis isolate 780 measured after 5 days by MTT dye based two-fold microdilution method; settings: isolate 780, 120 h; procedure, shortened: as §1
[11] = tested on: Mycobacterium tuberculosis; assay: Antimycobacterial activity against isoniazid/streptomycin resistant Mycobacterium tuberculosis isolate 914 measured after 5 days by MTT dye based two-fold microdilution method; settings: isolate 914, 120 h; procedure, shortened: as §1
[12] = tested on: Mycobacterium tuberculosis; assay: Antimycobacterial activity against rifampicin/streptomycin resistant Mycobacterium tuberculosis isolate 675 measured after 5 days by MTT dye based two-fold microdilution method; settings: isolate 675, 120 h; procedure, shortened: as §1
[13] = tested on: Mycobacterium tuberculosis; assay: Antimycobacterial activity against rifampicin/isoniazid/pyrazinamide resistant Mycobacterium tuberculosis isolate 122 measured after 5 days by MTT dye based two-fold microdilution method; settings: isolate 122, 120 h; procedure, shortened: as §1
[14] = tested on: Mycobacterium tuberculosis; assay: Antimycobacterial activity against rifampicin/isoniazid/pyrazinamide resistant Mycobacterium tuberculosis isolate 501 measured after 5 days by MTT dye based two-fold microdilution method; settings: isolate 501, 120 h; procedure, shortened: as §1

Measured: MIC

CCCCCCCCc1cn(CC(=O)OCC)nn1
0.9 µM: [13]
3.7 µM: [14]
1.9 µM: [1] | [2] | [3] | [4] | [5] | [6] | [7] | [8] | [9] | [10] | [11] | [12]
